From ChEMBL document CHEMBL4699414, “Hit-to-lead optimization of novel benzimidazole phenylacetamides as broad spectrum trypanosomacides” (RSC Med Chem, 2020)
pIC50: −log10 of the molar value.

Experiments:
[1] = Cytotoxicity against human HEK293 cells assessed as reduction in cell viability measured after 48 hrs by resazurin assay; format: cell-based
How it was run: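 HEK293 cells from ATCC; Alamar Blue viability read-out run per earlier method.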

[2] = system: Trypanosoma brucei brucei; assay: Antitrypanosomal activity against Trypanosoma brucei brucei Lister 427 assessed as parasite growth inhibition measured after 48 hrs by alamar blue assay; settings: Lister 427, 48 h
[3] = Cytotoxicity against human HepG2 cells assessed as reduction in cell viability measured after 48 hrs by CellTiter-Glo assay; format: cell-based
How it was run: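 HepG2 human hepatoma cells from GSK Biological Reagents and Assay Development (Stevenage, UK); viability read-out per earlier method.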

[4] = Lipophilicity, logP of the compound; format: physicochemical; settings: octanol/water
Trypanosoma cruzi = assay: Antitrypanosomal activity against Trypanosoma cruzi infected in rat H9c2 infected with trypomastigotes from parasite-infected monkey LLC-MK2 cells measured after 72 hrs by DRAQ5 DNA dye based microscopic imaging analysis; format: functional, organism-based; settings: H9c2, 72 h
[5] = Cytotoxicity against rat H9c2 cells assessed as reduction in cell viability; format: cell-based

Row | Structure (SMILES) | CC50 at 48 h [1] [µM] | pIC50 [2] | CC50 at 48 h [3] [µM] | logP [4] | pIC50 (Trypanosoma cruzi) | CC50 [5] [µM]
1 | CCCn1c(NC(=O)c2ccccc2)nc2ccccc21 | > 83 | 5.42 | 25 | 4.1 | 5.30 | > 50
2 | O=C(Cc1ccc(Cl)cc1)Nc1nc2ccccc2[nH]1 | > 83 |  | > 50 | 3.6 | 4.30 | > 50
3 | CCn1c(NC(=O)Cc2ccc(Cl)cc2)nc2ccccc21 | > 83 | 5.51 | > 50 | 4.2 | 5.60 | 40
4 | Cn1c(NC(=O)Cc2ccc(Cl)cc2)nc2ccccc21 | > 83 | 5.42 | > 50 | 3.8 | 5.49 | > 50
5 | CCCCCCCCC(=O)Nc1nc2ccccc2n1CCC | > 83 | 5.14 | > 50 | 5.7 | 5.60 | 20
6 | CCCn1c(NC(=O)Cc2ccc3ccccc3c2)nc2ccccc21 | > 83 | 5.26 | 25 | 5.1 | 5.89 | > 50
7 | CCCn1c(NC(=O)Cc2ccc(Cl)cc2)nc2ccc(Br)cc21 | > 83 | 5.82 | > 50 | 5.5 | 6.40 | 13
8 | CCCn1c(NC(=O)CCc2ccccc2)nc2ccccc21 | 14 | 5.46 | > 50 | 4.6 | 5.30 | > 50
9 | CCCn1c(NC(=O)Cc2ccccc2OC)nc2ccccc21 | > 83 | < 4.08 | > 50 | 4 | 5.20 | 13
10 | CCCn1c(NC(=O)Cc2ccccc2C)nc2ccccc21 | > 83 | 5.59 | > 50 | 4.6 | 5.60 | > 50
11 | CCCn1c(NC(=O)Cc2cccc(Cl)c2)nc2ccccc21 | 15 | 5.44 | > 50 | 4.7 | 5.80 | > 50
12 | CCCn1c(NC(=O)Cc2cccc(C)c2)nc2ccccc21 | 15 | 5.44 | > 50 | 4.6 | 5.70 | > 50
13 | CCCn1c(NC(=O)Cc2ccccc2Br)nc2ccccc21 | > 83 | 5.70 | 20 | 4.9 | 5.80 | > 50
14 | CCCn1c(NC(=O)Cc2ccc(C(F)(F)F)cc2)nc2ccccc21 | > 83 | 5.35 | > 50 | 5 | 6.00 | > 50
15 | CCCn1c(NC(=O)Cc2cccc(F)c2)nc2ccccc21 | > 83 | 5.49 | > 50 | 4.3 | 5.70 | > 50
16 | CCCn1c(NC(=O)Cc2ccc(Br)cc2)nc2ccccc21 | > 83 | 5.30 | > 50 | 4.9 | 5.70 | > 50
17 | CCCn1c(NC(=O)Cc2ccc(Cl)cc2)nc2cc(Br)ccc21 | > 83 | 4.80 |  | 5.5 | 6.10 | > 50
18 | CCCn1c(NC(=O)Cc2ccc(OC)cc2)nc2ccccc21 | > 83 | 5.28 | > 50 | 4 | 5.49 | > 50
19 | CCCn1c(NC(=O)Cc2ccc(OC(C)=O)cc2)nc2ccccc21 | > 83 | 4.85 | > 50 | 3.7 | 4.49 | > 50
20 | CCCn1c(NC(=O)Cc2ccc(-c3ccccc3)cc2)nc2ccccc21 | > 83 | 5.47 | > 50 | 5.8 | 6.00 | > 50
21 | CCCn1c(NC(=O)Cc2ccc(Cl)cc2)nc2ccc(C)cc21 | > 83 | 4.82 |  | 5.2 |  | 
22 | CCCn1c(NC(=O)Cc2ccc(Cl)cc2)nc2ccc(F)cc21 | 14 | 6.05 | > 50 | 4.9 | 5.89 | 25
23 | CCCCCn1c(NC(=O)Cc2ccc(Cl)cc2)nc2ccccc21 | > 83 | 5.43 | > 50 | 5.6 | 6.00 | > 50
24 | CCCn1c(NC(=O)Cc2ccc(Cl)cc2)nc2cccc(Br)c21 | > 83 | 5.55 |  | 5.5 |  | 

Row | Structure (SMILES) | CC50 at 48 h [1] [µM] | pIC50 [2] | CC50 at 48 h [3] [µM] | logP [4] | pIC50 (Trypanosoma cruzi) | CC50 [5] [µM]
25 | CCCn1c(NC(=O)Cc2ccccc2F)nc2ccccc21 | > 83 | 5.44 | > 50 | 4.3 | 5.49 | > 50
26 | CCCn1c(NC(=O)Cc2ccc(Cl)cc2)nc2ccc(Cl)cc21 | > 83 | 5.62 | > 50 | 5.3 | 6.30 | 6.3
27 | CCCc1c(NC(=O)Cc2ccc(Cl)cc2)ncc2ccccc12 |  |  | 7.94 | 5.4 | 6.30 | 3.2
28 | CCCn1c(NC(=O)Cc2ccc(Cl)cc2)nc2c(OC)cccc21 | > 83 | < 4.08 | > 50 | 4.6 | 5.49 | > 50
29 | CCCn1c(NC(=O)Cc2cccc3ccccc23)nc2ccccc21 | 10 | 5.59 | 20 | 5.1 | 6.00 | > 50
30 | CCCn1c(NC(=O)Cc2ccc(OC(F)(F)F)cc2)nc2ccccc21 | > 83 | 5.49 | > 50 | 5.6 | 6.00 | 10
31 | CCCn1c(NC(=O)Cc2ccc(Cl)cc2)nc2cccc(C)c21 | > 83 | 5.03 | > 50 | 5.2 | 5.89 | > 50
32 | CCCn1c(NC(=O)Cc2ccc(F)cc2)nc2ccccc21 | > 83 | 5.60 | > 50 | 4.3 | 5.60 | > 50
33 | CCCn1c(NC(=O)Cc2ccccc2Cl)nc2ccccc21 | 14 | 5.64 | 25 | 4.7 | 5.70 | 25
34 | CCCCC(=O)Nc1nc2ccccc2n1CCC | 2.6 | 4.96 | > 50 | 3.9 | 4.89 | 25
35 | CCCn1c(NC(=O)Cc2cccc(Br)c2)nc2ccccc21 | > 83 | 5.54 | > 50 | 4.9 | 6.00 | > 50
36 | CCCn1c(C(=O)NCc2ccc(Cl)cc2)nc2ccccc21 | > 83 | < 4.08 | > 50 | 4.1 | 5.00 | 16
37 | CCCn1c(NC(=O)Nc2ccc(Cl)cc2)nc2ccccc21 | 5.2 | 5.27 | 40 | 4.8 | 5.60 | > 50
38 | CCCn1c(NC(=O)Cc2ccc(O)cc2)nc2ccccc21 | > 83 | < 4.08 | > 50 | 3.8 | 4.40 | > 50
39 | CCCn1c(NC(=O)Cc2ccccc2)nc2ccccc21 | > 83 | 5.39 | > 50 | 4.1 | 5.40 | > 50
40 | CCCn1c(NC(=O)Cc2ccc(Cl)nc2)nc2ccccc21 | > 83 | < 4.08 | > 50 | 3.7 | 5.10 | > 50
41 | CCCCn1c(NC(=O)Cc2ccc(Cl)cc2)nc2ccccc21 | > 83 | 5.36 | > 50 | 5.2 | 5.80 | 13
42 | CCCn1c(NC(=O)Cc2cccc(OC)c2)nc2ccccc21 | > 83 | 5.37 | > 50 | 4 | 5.40 | > 50
43 | CCCn1c(NC(=O)/C=C/c2ccccc2)nc2ccccc21 | > 83 | 5.68 | 40 | 4.6 | 5.89 | 20
44 | CCCn1c(NC(=O)CCCc2ccccc2)nc2ccccc21 | > 83 | 5.62 | > 50 | 5 | 5.80 | 16
45 | O=C(Cn1ccnc1[N+](=O)[O-])NCc1ccccc1 [BENZNIDAZOLE] |  |  |  |  | 5.80 | 31.6
46 | N=C(N)c1ccc(/N=N/Nc2ccc(C(=N)N)cc2)cc1 [DIMINAZENE DIACETURATE] | 38.5 | 7.06 |  |  |  | 
47 | N=C(N)c1ccc(OCCCCCOc2ccc(C(=N)N)cc2)cc1 [PENTAMIDINE] | 0.67 | 7.85 |  |  |  | 
48 | COc1ccc(C[C@H](N)C(=O)N[C@H]2[C@@H](O)[C@H](n3cnc4c(N(C)C)ncnc43)O[C@@H]2CO)cc1 [PUROMYCIN] | 0.23 | 7.42 |  |  |  | 
